pIC50: −log10 of the molar value. Active and inactive are the calls of the source. The calls are words filed in the database; no cut-off is given here.
What was measured:
[1] = Uncoupling respiration effect in mouse TA3-MTX-R cells after 2 mins by polarographic analysis in presence of FCCP; format: functional
Summary of the method: (§1)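 Polarographic respiration of digitonin-permeabilized cells (0.013 μg/mg protein; 2.5 mg protein/mL) in PBS pH 7.4 with 10 mM succinate and 1 μg/mL oligomycin. Cations added in 3 μL DMSO. Atractyloside 5 nmol/mg protein was added before succinate. FCCP added at the end: 0.15 μM for TA3, 0.25 μM for TA3-MTX-R. Slope and K0.5 taken from log–log linear regression; at least three experiments.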

[2] = Cytotoxicity against mouse multidrug-resistant TA3-MTX-R cells after 48 hrs by neutral red assay; format: functional, cell-based
Summary of the method: (§2)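 Neutral red uptake after 48 h exposure at 37 °C, 5% CO2. Seeding: 1 × 10^5 cells/mL for TA3, TA3-MTX-R and CCRF-CEM; 4 × 10^4 cells/mL for MM3MG. Dye at 100 μg/mL for 2 h, then ethanol/acetic acid extraction and absorbance at 540 nm. IC50 from variable-slope sigmoidal dose–response fit; at least three independent experiments in triplicate, mean ± SEM.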

TA3/Ha [3] = test: Induction of apoptosis in mouse TA3/Ha cells assessed as caspase 3 activation at 0.5 uM after 24 hrs by Western blot analysis; format: functional, cell-based
Summary of the method: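 Caspase 3 measured by Western blot. RIPA lysates, 50 μg protein run on 12% SDS–PAGE. Anti-caspase 3 (1:1000) and tubulin loading control (1:10000) overnight at 4 °C; HRP secondary for 2 h. ECL detection and densitometry.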

TA3/Ha [4] = test: Reduction of ATP level in mouse TA3/Ha cells at 1 to 20 uM after 2 hrs by CellTiter-Glo luminescent assay; format: functional, cell-based
Summary of the method: (§3)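 CellTiter-Glo luminescence on 2 × 10^5 cells/mL incubated with cation for 2 h. Aliquot held 10 min at room temperature in the dark before reading; at least three experiments.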

TA3/Ha [5] = test: Induction of apoptosis in mouse TA3/Ha cells assessed as early stage apoptotic cells at 0.5 uM after 24 to 48 hrs using annexin V/propidium iodide staining by flow cytometry; format: functional, cell-based
Summary of the method: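 Annexin V-FITC/PI flow cytometry on 1 × 10^5 cells/mL treated for 24 and 48 h at 37 °C, 5% CO2. 5 min staining at room temperature; 5000 events recorded. Early apoptosis scored as annexin V+/PI−. Staurosporine 10 μM as positive control; at least three experiments, ANOVA with Bonferroni test.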

TA3/Ha [6] = test: Reduction of ATP level in mouse TA3/Ha cells after 2 hrs by CellTiter-Glo luminescent assay; format: functional, cell-based; summary of the method: as §3
TA3/Ha [7] = test: Cytotoxicity against mouse TA3/Ha cells up to 24 hrs by lactate dehydrogenase assay; format: functional, cell-based
Summary of the method: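 LDH release measured with a kit on 2 × 10^5 cells/mL incubated at 37 °C, 5% CO2, 90% humidity. Supernatant taken after centrifugation at 600g for 3 min, then 30 min with reaction mix at room temperature; absorbance read at 450 nm.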

[8] = Uncoupling respiration effect in mouse TA3/Ha cells after 2 mins by polarographic analysis in presence of FCCP; format: functional; summary of the method: as §1
CCRF-CEM = test: Cytotoxicity against human CCRF-CEM cells after 48 hrs by neutral red assay; format: functional, cell-based; summary of the method: as §2
[9] = Cytotoxicity against mouse MM3MG cells after 48 hrs by neutral red assay; format: cell-based; summary of the method: as §2
[10] = Cytotoxicity against mouse TA3/Ha cells after 48 hrs by neutral red assay; format: functional, cell-based; summary of the method: as §2
[11] = Toxicity in mouse TA3/Ha cells assessed as cell membrane integrity after 24 hrs using propidium iodide by flow cytometry; format: cell-based; conditions: 2 to 4 h, in the assay text read “after 2 to 4 hrs” for “after 24 hrs”
Summary of the method: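 Membrane integrity by PI uptake on flow cytometry. Cells were seeded, grown for 24 h at 37 °C, 5% CO2, then given fresh medium with cation for 2 and 4 h before PI was added. Mean ± SEM of at least three experiments.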

TA3/Ha [12] = test: Antitumor activity against mouse TA3/Ha cells allografted in CAF1-Jax mouse syngenic model assessed as inhibition of tumor growth at 10 mg/kg, ip administered every 48 hrs of 30 days; format: functional, organism-based; design: dose 10 mg/kg
Summary of the method: (§4)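 Adult male CAF1-Jax mice; 1.0 × 10^6 TA3/Ha cells in 0.1 mL 0.9% NaCl injected subcutaneously into the back. 10 mg/kg given ip every 48 h for 30 days to groups of six mice; controls received vehicle. Tumor diameters measured three times weekly; volume = (max diameter)(min diameter)²/2. Two independent experiments.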

TA3/Ha [13] = test: Decrease of mitochondrial transmembrane potential in mouse TA3/Ha cell mitochondria at 0.5 uM after 5 mins by safranin staining; format: functional
Summary of the method: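 Safranin (20 μM) absorbance change at 511–533 nm in isolated mitochondria (1.0 mg/mL) in sucrose/KCl/Hepes pH 7.4 buffer with EGTA and phosphate. Baseline 5 min, then 2 mM glutamate + 2 mM malate for 5 min, then cation added. Mean ± SD of at least three experiments.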

TA3/Ha (Mus musculus) [14] = test: Induction of mitochondrial swelling in mouse TA3/Ha cell mitochondria at 0.15 mM by UV/vis spectrophotometer analysis in presence of cyclosporine-A
TA3-MTX-R [15] = test: Induction of mitochondrial swelling in mouse TA3-MTX-R cell mitochondria at 0.05 to 0.20 mM by UV/vis spectrophotometer analysis; format: functional
[16] = Cell cycle arrest in mouse TA3/Ha cells assessed as accumulation at G0/G1 phase at 0.1 to 5 uM after 24 hrs; format: functional, cell-based
TA3/Ha [17] = test: Antitumor activity against mouse TA3/Ha cells allografted in CAF1-Jax mouse syngenic model assessed as increase of host survival at 10 mg/kg, ip administered every 48 hrs of 30 days; format: functional, organism-based; design: dose 10 mg/kg
TA3/Ha [18] = test: Induction of mitochondrial swelling in mouse TA3/Ha cell mitochondria at 0.15 mM by UV/vis spectrophotometer analysis in presence of N-ethylmaleimide; format: functional
Summary of the method: (§5)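 Same swelling set-up with TA3/Ha mitochondria at 0.15 mM cation, in the presence of NEM, DTT or NAC. Mean ± SEM of at least three experiments, ANOVA with Bonferroni test.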

Mus musculus = test: Toxicity in mouse TA3/Ha cells allografted CAF1-Jax mouse syngenic model at 10 mg/kg, ip administered every 48 hrs of 30 days; format: organism-based; design: dose 10 mg/kg, route intraperitoneal; conditions: in vivo; summary of the method: as §4
TA3/Ha [19] = test: Induction of NAD(P)H oxidation in mouse TA3/Ha cells assessed as reduction of NAD(P)H/NAD(P)+ ratio at 2.5 mg of protein/mL by spectrofluorometer analysis; format: functional, cell-based
Summary of the method: (§6)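 NAD(P)H autofluorescence (ex 340, em 420 nm) at 25 °C with stirring. Medium: PBS pH 7.4, 2.5 mM glutamine, TA3 cells at 2.5 mg protein/mL. Rotenone (12 μM), FCCP (6 μM) or test cation added during the time course.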

TA3/Ha [20] = test: Induction of mitochondrial swelling in mouse TA3/Ha cell mitochondria at 0.15 mM by UV/vis spectrophotometer analysis in presence of dithiothreitol; format: functional; summary of the method: as §5
TA3/Ha [21] = test: Induction of NAD(P)H oxidation in mouse TA3/Ha cells assessed as reduction of NAD(P)H/NAD(P)+ ratio by spectrofluorometer analysis; format: functional, cell-based; summary of the method: as §6
[22] = Uncoupling respiration effect in mouse TA3/Ha cells after 2 mins by polarographic analysis in presence of atractyloside; format: functional; summary of the method: as §1
TA3/Ha [23] = test: Decrease of mitochondrial transmembrane potential in mouse TA3/Ha cell mitochondria at 0.5 uM after 5 mins by JC-1 staining in presence of ADP; format: functional
TA3/Ha (Mus musculus) [24] = test: Induction of mitochondrial swelling in mouse TA3/Ha cell mitochondria at 0.15 mM by UV/vis spectrophotometer analysis in presence of N-ethylmaleimide
[25] = Ratio of IC50 for mouse MM3MG cells to IC50 for mouse TA3/Ha cells
Summary of the method: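 Ratio of 48 h neutral red IC50 values. MM3MG seeded at 4 × 10^4 cells/mL, TA3 at 1 × 10^5 cells/mL. Each IC50 from a variable-slope sigmoidal fit of at least three independent experiments.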

TA3/Ha [26] = test: Induction of mitochondrial swelling in mouse TA3/Ha cell mitochondria at 0.15 mM by UV/vis spectrophotometer analysis in presence of cyclosporine-A; format: functional
Summary of the method: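 Same swelling set-up with TA3/Ha mitochondria (0.5 mg/mL, KCl/Tris pH 7.4, glutamate/malate) at 0.15 mM cation, with increasing cyclosporine concentrations.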

TA3/Ha (Mus musculus) [27] = test: Induction of mitochondrial swelling in mouse TA3/Ha cell mitochondria at 0.15 mM by UV/vis spectrophotometer analysis in presence of dithiothreitol
TA3/Ha [28] = test: Decrease of mitochondrial transmembrane potential in mouse TA3/Ha cell mitochondria at 0.5 uM after 5 mins by JC-1 staining; format: functional
[29] = Uncoupling respiration effect in mouse TA3-MTX-R cells after 2 mins by polarographic analysis in presence of atractyloside; format: functional; summary of the method: as §1
TA3/Ha [30] = test: Induction of mitochondrial swelling in mouse TA3/Ha cell mitochondria at 0.05 to 0.20 mM by UV/vis spectrophotometer analysis; format: functional
TA3/Ha [31] = test: Induction of mitochondrial swelling in mouse TA3/Ha cell mitochondria at 0.15 mM by UV/vis spectrophotometer analysis in presence of N-acetylcysteine; format: functional; summary of the method: as §5
TA3-MTX-R [32] = test: Induction of mitochondrial swelling in mouse TA3-MTX-R cell mitochondria at 0.15 mM by UV/vis spectrophotometer analysis in presence of N-acetylcysteine; format: functional

O=C(OCCCCCCCCCCCC[P+](c1ccccc1)(c1ccccc1)c1ccccc1)c1cc(O)c(O)c(O)c1.[Br-]
K0.5 [1]: 3.1 ×10⁻⁵ M | pIC50 [2]: 5.92 | Activity (TA3/Ha [3]): inactive | Activity (TA3/Ha [4]): Active | Activity (TA3/Ha [5]): Active | Activity (TA3/Ha [6]): Dose-dependent effect | Activity (TA3/Ha [7]): Active | K0.5 [8]: 2.9 ×10⁻⁵ M | pIC50 (CCRF-CEM): 6.24 | pIC50 [9]: 5.86 | pIC50 [10]: 6.13 | Activity [11]: Non-toxic

O=C(OCCCCCCCCCCC[P+](c1ccccc1)(c1ccccc1)c1ccccc1)c1cc(O)c(O)c(O)c1.[Br-]
pIC50 [2]: 5.43 | Activity (TA3/Ha [3]): inactive | Activity (TA3/Ha [4]): Active | Activity (TA3/Ha [5]): Active | Activity (TA3/Ha [6]): Dose-dependent effect | Activity (TA3/Ha [7]): Active | pIC50 (CCRF-CEM): 4.70 | pIC50 [9]: 4.84 | pIC50 [10]: 5.19 | Activity [11]: Non-toxic

O=C(OCCCCCCCCCC[P+](c1ccccc1)(c1ccccc1)c1ccccc1)c1cc(O)c(O)c(O)c1.[Br-]
TGI (TA3/Ha [12]): Active | Activity (TA3/Ha [13]): Active | K0.5 [1]: 1.8 ×10⁻⁵ M | Activity (TA3/Ha (Mus musculus) [14]): Active | pIC50 [2]: 6.42 | Activity (TA3-MTX-R [15]): Active | Activity [16]: Active | Activity (TA3/Ha [3]): Active | Activity (TA3/Ha [17]): Active | Activity (TA3/Ha [4]): Active | Activity (TA3/Ha [5]): Active | Activity (TA3/Ha [6]): Dose-dependent effect | Activity (TA3/Ha [18]): inactive | Activity (TA3/Ha [7]): Active | K0.5 [8]: 1.21 µM | Activity (Mus musculus): Non-toxic | pIC50 (CCRF-CEM): 5.78 | Activity (TA3/Ha [19]): Active | pIC50 [9]: 5.15 | Activity (TA3/Ha [20]): inactive | Activity (TA3/Ha [21]): Dose-dependent effect | K0.5 [22]: 4.29 ×10⁻⁵ M | Activity (TA3/Ha [23]): Active | Activity (TA3/Ha (Mus musculus) [24]): inactive | Ratio IC50 [25]: 17 | Activity (TA3/Ha [26]): Active | pIC50 [10]: 6.40 | Activity (TA3/Ha (Mus musculus) [27]): inactive | Activity [11]: Non-toxic | Activity (TA3/Ha [28]): Active | K0.5 [29]: 5.24 ×10⁻⁵ M | Activity (TA3/Ha [30]): Active | Activity (TA3/Ha [31]): inactive | Activity (TA3-MTX-R [32]): Active

CCCCCCCCCCCCOC(=O)c1cc(O)c(O)c(O)c1 [DODECYL GALLATE]
pIC50 [2]: 5.52 | pIC50 (CCRF-CEM): 4.81 | pIC50 [9]: 4.52 | pIC50 [10]: 5.15

c1ccc(P(c2ccccc2)c2ccccc2)cc1
pIC50 [2]: < 3.70 | pIC50 (CCRF-CEM): 3.74 | pIC50 [9]: < 3.70 | pIC50 [10]: 3.72
